In brackets after ≈: the same amount, converted by molar mass. Activity calls are given as the source filed them. No cut-off for these calls is given here.
Tests used:
[1] = biological target: T1, Sigma non-opioid intracellular receptor 1 (Homo sapiens, UniProt Q99720); assay: Displacement of [3H]-(+)-pentazocine from sigma 1 receptor (unknown origin) at 25 nM by scintillation counting analysis; settings: filed as agonist
Method in brief: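 Single-concentration screen at 25 nM test compound against [3H](+)pentazocine (15 nM) at S1R; scintillation counting; result given as % inhibition of control specific binding, i.e. 100 minus measured/control specific binding ×100.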

[2] = biological target: T1, Sigma non-opioid intracellular receptor 1; assay: Displacement of [3H]-(+)-pentazocine from sigma 1 receptor (unknown origin) assessed as inhibition constant by scintillation counting analysis
Method in brief: (§1)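 Radioligand displacement at S1R with [3H](+)pentazocine (15 nM) and at S2R with [3H]DTG (25 nM); S2R assay includes 1 μM cold (+)pentazocine to mask S1R sites. Bound radioactivity counted by scintillation. IC50 and Hill slope from non-linear Hill fit of competition curves; Ki by Cheng–Prusoff using radioligand concentration and KD from Scatchard plot.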

[3] = biological target: Sigma intracellular receptor 2 (Homo sapiens, UniProt Q5BJF2); assay: Displacement of [3H]DTG from sigma 2 receptor (unknown origin) assessed as inhibition constant by scintillation counting analysis; method in brief: as §1
[4] = Selectivity index, ratio of Ki for displacement of [3H]DTG from sigma 2 receptor (unknown origin) to Ki for displacement of [3H]-(+)-pentazocine from sigma 1 receptor (unknown origin)
PC-12 = assay: Neuroprotective activity in rat PC12 cells assessed as induction of NGF-mediated neurite outgrowth at 0.1 to 5 uM in presence of NE-100 by neurite outgrowth assay; type: functional, cell-based; settings: dose 0.1-5 µM
Method in brief: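 PC12 cells stimulated with NGF (2.5 nM) and treated with compound up to 5 μM, alone or after pre-treatment with S1R antagonist NE-100 (3 μM); read-out is percentage of cells bearing neurite sprouts; mean ± SEM of three independent experiments.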

SH-SY5Y [5] = assay: Neuroprotective activity in human SH-SY5Y cells assessed as prevention of rotenone induced cell damage by measuring cell viability at 1 uM preincubated with PB212 for 1hrs followed by compound addition in presence of rotenone and measured after 24 hrs by MTT assay; type: functional, cell-based
Method in brief: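 SH-SY5Y cells pre-incubated 1 h with S1R antagonist PB212 (5 μM), then treated with compound (1 or 5 μM) plus PB212 (5 μM) and either rotenone 25 μM or NMDA 250 μM for 24 h; viability by MTT; two-way ANOVA with Bonferroni post hoc test.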

SH-SY5Y [6] = assay: Neuroprotective activity in human SH-SY5Y cells assessed as prevention of oligomycin induced cell damage by measuring cell viability at 0.1 to 5 uM incubated for 24 hrs in presence of oligomycin by MTT assay; type: functional, cell-based; settings: dose 0.1-5 µM
Method in brief: (§2)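 SH-SY5Y cells (~7000/well) co-incubated 24 h at 37 °C in 2% FBS medium with toxic stimulus (NMDA 250 μM or oligomycin 2.5 μM) plus compound at 0.1–5 μM. Viability by MTT, expressed as % of control.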

SH-SY5Y [7] = assay: Neuroprotective activity in human SH-SY5Y cells assessed as prevention of NMDA induced cytotoxicity by measuring cell viability at 0.1 to 5 uM incubated for 24 hrs in presence of NMDA by MTT assay; type: functional, cell-based; settings: dose 0.1-5 µM; method in brief: as §2
LoVo = assay: Cytotoxicity against human LoVo cells assessed as reduction in cell survival rate at 100 uM incubated for 48 to 72 hrs by MTT assay; type: toxicity, cell-based; settings: time 48-72 hrs
Method in brief: (§3)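 Cancer lines grown in Ham's F-12K or DMEM with 10% FBS, used in exponential growth; seeded 2500 cells/well, exposed to 0.1–100 μM for 24, 48 and 72 h continuous. Viability by CellTiter 96 AQueous One (tetrazolium) absorbance at 490 nm; three independent experiments in quadruplicate, % survival vs untreated.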

PANC-1 = assay: Cytotoxicity against human PANC-1 cells assessed as reduction in cell survival rate at <=10 uM incubated for 24 to 72 hrs by MTT assay; type: toxicity, cell-based; settings: panc-1, 10 µM, time 24-72 hrs; method in brief: as §3
[8] = Thermodynamic solubility of the compound in HC1/KCl buffer at pH 1.2 incubated for 24 hrs; type: physicochemical; settings: HCl/KCl buffer, read-out: Therm_solubility
Method in brief: (§4)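 10 mM DMSO stock diluted 1:100 into buffer (HCl/KCl pH 1.2; KH2PO4/NaOH pH 6.8; KH2PO4/Na2HPO4 pH 7.4), 1% v/v DMSO final; shaken 24 h at 1200 rpm, filtered through 0.45 μm polycarbonate membrane, filtrate diluted 1:1 with MeOH and analysed.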

[9] = Thermodynamic solubility of the compound in KH2PO4/NaOH buffer at pH 6.8 incubated for 24 hrs; type: physicochemical; settings: read-out: Therm_solubility; method in brief: as §4
[10] = Dissociation constant, pKa of the compound; type: physicochemical
[11] = Lipophilicity, logP of the compound; type: physicochemical; settings: octanol/water
[12] = Toxicity in Zebrafish embryos assessed as morphological abnormality at 0.1 to 50 uM incubated for 5 days by Teratogenic test; set-up: species or system Danio rerio, Embryo; settings: in vivo, 120 h, dose 0.1-50 µM, time 5 day
Method in brief: (§5)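 Tg(GFAP:GFP) zebrafish embryos from 2 female × 1 male matings, 8 embryos per control or concentration, exposed from 1 h post-fertilization and kept at 28 °C for about 5 days without medium change. At 5 dpf (120 h) mortality and developmental abnormalities (tail shape, heart, pigmentation) were scored, with morphology given a severity score.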

[13] = Toxicity in Zebrafish embryos assessed as normal and vital phenotype at 0.1 to 1 uM incubated for 5 days by Teratogenic test; set-up: species or system Danio rerio, Embryo; settings: in vivo, 120 h, dose 0.1-1 µM, time 5 day
Method in brief: (§6)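 Tg(GFAP:GFP) zebrafish embryos, 8 per group, exposed from 1 h post-fertilization to increasing compound concentrations at 28 °C for about 5 days without medium change; mortality, developmental defects and morphology score assessed at 5 dpf.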

[14] = Toxicity in Zebrafish embryos assessed as decrease in embryo vitality rate at 10 to 50 uM incubated for 5 days by Teratogenic test; set-up: species or system Danio rerio; settings: in vivo, 120 h, dose 10-50 µM, time 5 day; method in brief: as §5
[15] = Toxicity in Zebrafish embryos assessed as increase in embryo vitality structure damage at 10 to 50 uM incubated for 5 days by Teratogenic test; set-up: species or system Danio rerio; settings: in vivo, 120 h, dose 10-50 µM, time 5 day; method in brief: as §5
[16] = Toxicity in Zebrafish embryos assessed as death at 10 uM incubated for 5 days by Teratogenic test; set-up: species or system Danio rerio, Embryo; settings: in vivo, time 5 day, read-out: Activity; method in brief: as §5
[17] = Toxicity in Zebrafish embryos assessed as morphological abnormality by observing short and up-curved tail at 10 uM incubated for 5 days by Teratogenic test; set-up: species or system Danio rerio; settings: in vivo, 120 h, time 5 day; method in brief: as §6
[18] = Toxicity in Zebrafish embryos assessed as morphological abnormality by observing enlarged volume of heart at 10 uM incubated for 5 days by Teratogenic test; type: tissue-based, Danio rerio; settings: in vivo, 120 h, time 5 day; method in brief: as §6
[19] = Toxicity in Zebrafish embryos assessed as death at 50 uM incubated for 5 days by Teratogenic test; set-up: species or system Danio rerio, Embryo; settings: in vivo, 120 h, time 5 day; method in brief: as §5
SH-SY5Y [20] = assay: Cytotoxicity against human SH-SY5Y cells assessed as cell viability at 100 uM incubated for 72 hrs by MTT assay

T1 sequence (Q99720 whole entry): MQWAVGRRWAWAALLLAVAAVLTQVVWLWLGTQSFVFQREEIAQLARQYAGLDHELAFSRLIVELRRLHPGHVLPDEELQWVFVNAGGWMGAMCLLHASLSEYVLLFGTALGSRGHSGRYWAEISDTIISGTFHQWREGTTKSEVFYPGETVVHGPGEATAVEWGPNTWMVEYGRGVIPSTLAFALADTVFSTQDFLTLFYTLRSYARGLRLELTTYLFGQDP
Chain of Sigma intracellular receptor 2 (Q5BJF2 whole entry): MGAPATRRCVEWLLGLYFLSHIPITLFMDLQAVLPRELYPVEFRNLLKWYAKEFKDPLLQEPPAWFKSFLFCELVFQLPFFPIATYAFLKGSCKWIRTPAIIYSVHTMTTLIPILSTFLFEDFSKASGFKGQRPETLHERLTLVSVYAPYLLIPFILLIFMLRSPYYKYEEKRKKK

SMILES | Activity [1] [%] | Ki [2] [nM] | Ki [3] [nM] | Ratio Ki [4] | Activity (PC-12) | Activity (SH-SY5Y [5]) | Activity (SH-SY5Y [6]) | Activity (SH-SY5Y [7]) | Activity (LoVo) [%] | Activity (PANC-1) | solubility thermodynamic at 24 h [8] [µg/mL] | solubility thermodynamic at 24 h [9] [µg/mL] | pKa [10] | logP [11] | Activity [12] | Activity [13] | Activity [14] | Activity [15] | mortality at 120 h, 10 µM [16] [%] | Activity [17] | also measured
c1ccc(CC2CCN(CCOc3ccccc3)CC2)cc1 | > 95 | 0.93 | 72 | 77 | inactive | inactive | inactive | Active | 40 | Non-Toxic | 7800 (≈ 26.4 mM) | 7800 (≈ 26.4 mM) | 8.56 | 4 | Toxic | Non-Toxic | Toxic | Toxic | 50 | 75% | Activity [18]: 100%; Activity [19]: Toxic; Activity (SH-SY5Y [20]): 76%
c1ccc(CC2CCN(CCCOc3ccccc3)CC2)cc1 | > 95 | 1.1 | 88 | 80 | inactive | inactive | inactive | Active | 40 | Non-Toxic | 2800 (≈ 9.05 mM) | 2800 (≈ 9.05 mM) | 9.26 | 4.38 | Toxic | Non-Toxic | Toxic | Toxic | 100 | Toxic | Activity [18]: Toxic; Activity [19]: Toxic; Activity (SH-SY5Y [20]): 82%
